# From ChEMBL document CHEMBL1136915 (Bioorg Med Chem Lett, 2009)
# What was measured:
# [1] = Selectivity ratio of IC50 for ovine COX1 to IC50 for human COX2
# Summary of the method: (§1)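 COX inhibition was measured in vitro with an enzyme immunoassay kit. IC50 is the mean of two determinations, with deviation from the mean <10%. COX-2 selectivity index = COX-1 IC50/COX-2 IC50.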
# [2] = target: T1, Prostaglandin G/H synthase 2 (Homo sapiens, UniProt P35354); assay: Inhibition of human COX2 by enzyme immunoassay; summary of the method: as §1
# T1 sequence (P35354 whole entry): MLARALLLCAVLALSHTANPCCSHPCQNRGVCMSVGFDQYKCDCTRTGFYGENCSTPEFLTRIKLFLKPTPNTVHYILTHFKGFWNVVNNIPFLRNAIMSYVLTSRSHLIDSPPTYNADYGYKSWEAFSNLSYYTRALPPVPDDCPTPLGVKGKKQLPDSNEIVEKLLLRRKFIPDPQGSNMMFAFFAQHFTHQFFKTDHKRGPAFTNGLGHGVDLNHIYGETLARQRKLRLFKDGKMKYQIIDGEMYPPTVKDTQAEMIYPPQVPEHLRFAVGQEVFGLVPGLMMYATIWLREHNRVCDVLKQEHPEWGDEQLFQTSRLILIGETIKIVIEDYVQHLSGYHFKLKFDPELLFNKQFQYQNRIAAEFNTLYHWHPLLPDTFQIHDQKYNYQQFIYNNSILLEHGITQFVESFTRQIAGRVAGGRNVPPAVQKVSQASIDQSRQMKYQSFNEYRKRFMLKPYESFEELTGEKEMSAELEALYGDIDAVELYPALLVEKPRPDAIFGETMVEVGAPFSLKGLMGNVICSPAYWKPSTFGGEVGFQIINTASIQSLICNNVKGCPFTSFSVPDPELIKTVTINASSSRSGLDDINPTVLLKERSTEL
# [3] = Nitric oxide release in phosphate buffer at pH 7.4 incubated at 37 degC after 1.5 hrs; set-up: concentration or dose not given beside the values; settings: pH 7.4, 1.5 h
# [4] = target: T2, Prostaglandin G/H synthase 1 (Ovis aries, UniProt P05979); assay: Inhibition of ovine COX1 by enzyme immunoassay
# T2 sequence (P05979 whole entry): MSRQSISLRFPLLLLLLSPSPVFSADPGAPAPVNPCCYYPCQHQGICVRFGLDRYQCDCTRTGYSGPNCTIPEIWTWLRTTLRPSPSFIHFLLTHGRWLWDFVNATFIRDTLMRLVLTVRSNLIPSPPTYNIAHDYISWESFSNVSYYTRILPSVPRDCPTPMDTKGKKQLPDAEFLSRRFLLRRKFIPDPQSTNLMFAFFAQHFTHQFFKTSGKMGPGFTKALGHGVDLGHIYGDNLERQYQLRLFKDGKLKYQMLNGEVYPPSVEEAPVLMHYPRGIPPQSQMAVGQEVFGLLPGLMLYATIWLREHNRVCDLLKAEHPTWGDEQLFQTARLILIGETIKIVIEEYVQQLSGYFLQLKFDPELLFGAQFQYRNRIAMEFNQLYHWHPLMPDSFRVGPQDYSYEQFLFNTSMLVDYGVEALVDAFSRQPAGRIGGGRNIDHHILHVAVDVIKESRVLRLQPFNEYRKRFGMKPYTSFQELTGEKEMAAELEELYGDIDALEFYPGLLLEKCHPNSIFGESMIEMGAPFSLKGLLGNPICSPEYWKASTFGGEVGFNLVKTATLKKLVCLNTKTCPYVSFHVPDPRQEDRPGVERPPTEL
# Summary of the method: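 COX inhibition was measured in vitro with an enzyme immunoassay kit. COX-2 selectivity index = COX-1 IC50/COX-2 IC50.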
# Rattus norvegicus [5] = assay: Antiinflammatory activity against carrageenan-induced rat inflammation model assessed as inhibition of paw edema at 357 umol/kg, po after 3 hrs; type: functional
# Summary of the method: (§2)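 Test compound was given orally to rats at the stated dose (µmol/kg), followed by carrageenan-induced paw edema.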
# Serum = assay: Nitric oxide release in rat serum containing phosphate buffer at pH 7.4 incubated at 37 degC after 1.5 hrs; settings: pH 7.4, 1.5 h
# Rattus norvegicus [6] = assay: Antiinflammatory activity against carrageenan-induced rat inflammation model assessed as inhibition of paw edema at 714 umol/kg, po after 3 hrs; type: functional; summary of the method: as §2
# Rattus norvegicus [7] = assay: Antiinflammatory activity against carrageenan-induced rat inflammation model assessed as inhibition of paw edema at 327 umol/kg, po after 3 hrs; type: functional; summary of the method: as §2
# [8] = Nitric oxide release in phosphate buffer containing 5 mM L-cysteine at pH 7.4 incubated at 37 degC after 1.5 hrs; settings: pH 7.4, 1.5 h
# Rattus norvegicus [9] = assay: Antiinflammatory activity against carrageenan-induced rat inflammation model assessed as inhibition of paw edema at 11.7 umol/kg, po after 3 hrs; type: functional; summary of the method: as §2
SMILES,Ratio IC50 [1],IC50 [2],Activity [3],IC50 [4],inhibition in vivo at 357 µmol/kg (Rattus norvegicus [5]),Activity (Serum),inhibition in vivo at 714 µmol/kg (Rattus norvegicus [6]),inhibition in vivo at 327 µmol/kg (Rattus norvegicus [7]),Activity [8],inhibition in vivo at 11.7 µmol/kg (Rattus norvegicus [9])
CC(=O)OCO/N=[N+](\[O-])N1CCC[C@H]1COC(=O)c1ccccc1OC(C)=O,> 45,2.2 µM,7.4%,> 100 µM,23.7%,50.6%,–,–,–,–
CC(=O)Oc1ccccc1C(=O)O [ASPIRIN],–,–,–,–,–,–,50%,–,–,–
CC(C)Cc1ccc(C(C)C(=O)O)cc1 (stereo not drawn) [IBUPROFEN],–,–,–,–,–,–,–,50%,–,–
[Na+].[O-]/N=[N+](\[O-])N1CCC[C@H]1CO,–,–,84.5%,–,–,84.8%,–,–,–,–
CC(=O)OCO/N=[N+](\[O-])N1CCC[C@H]1COC(=O)C(C)c1ccc(CC(C)C)cc1 (stereo partly drawn),> 15,6.4 µM,4.4%,> 100 µM,–,79.5%,–,57.1%,–,–
CC(=O)Oc1ccccc1C(=O)OC(CO[N+](=O)[O-])CO[N+](=O)[O-],> 13,7.7 µM,3.6%,> 100 µM,30.5%,–,–,–,7.8%,–
CC(C)Cc1ccc(C(C)C(=O)OC(CO[N+](=O)[O-])CO[N+](=O)[O-])cc1 (stereo not drawn),> 58,1.7 µM,3.4%,> 100 µM,–,–,–,59.1%,6.8%,–
O=[N+]([O-])OCC(CO[N+](=O)[O-])O[N+](=O)[O-] [NITROGLYCERIN],–,–,2.8%,–,–,–,–,–,10.1%,–
COc1ccc2c(c1)c(CC(=O)OC[C@@H]1CCCN1/[N+]([O-])=N/OCOC(C)=O)c(C)n2C(=O)c1ccc(Cl)cc1,> 10,9.3 µM,7.9%,> 100 µM,–,80.7%,–,–,–,53.6%
COc1ccc2c(c1)c(CC(=O)OC(CO[N+](=O)[O-])CO[N+](=O)[O-])c(C)n2C(=O)c1ccc(Cl)cc1,> 166,0.6 µM,3.8%,> 100 µM,–,–,–,–,7.4%,42.2%
COc1ccc2c(c1)c(CC(=O)O)c(C)n2C(=O)c1ccc(Cl)cc1 [INDOMETHACIN],–,–,–,–,–,–,–,–,–,50%
